The nature of series [1]: melting temperature; fluorescence melt of hairpins on a sequencing array, two-state fit, raised by 9.35 °C to match UV melts. The note with it: sodium 0.088 M. The procedure, abridged:
(§1)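 Cy3 signals were normalised both to pre-quench Cy3 and to control constructs. They came from library hairpins carrying annealed Cy3 and quencher oligos on a sequenced MiSeq flow cell, imaged in 50 mM Na-HEPES pH 8.0, 25 mM NaCl, in 2.5 °C steps up to 60 °C. Bootstrapped two-state fits gave melting temperature and folding enthalpy, and four replicates were combined by inverse variance. Fitted temperatures were then raised by 9.35 °C to match UV melts.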

The nature of series [2]: folding enthalpy; higher = less favourable; fluorescence melt of hairpins on a sequencing array, two-state fit. The note with it: sodium 0.088 M. In short, it runs like this:
as §1

As for GCACAGGGAAACCTGTGC (((((((....))))))), the Tm in series [1] worked out at 69.3 °C. In addition, the folding enthalpy in series [2] is -38 kcal/mol.
As for GCACATCCGAAAGGATGC (((..(((....)))))), in series [1], the Tm came out at 37.4 °C. For the same sequence, in series [2], the folding enthalpy is -8.29 kcal/mol.
Turning to GCACATGGAAACATGTAC (.(((((....))))).), the Tm in series [1] came to 37.4 °C. The folding enthalpy in series [2] is -17 kcal/mol.
Regarding GCACATGGAAACATGTGC (((((((....))))))), the Tm in series [1] turned out to be 67.4 °C. Moreover, the folding enthalpy in series [2] was -43.4 kcal/mol.
Taken in the same sequence, the figures for GCACCAGAAATGGTGC ((((((....)))))) were 67.8 °C and -35.6 kcal/mol.
Turning to GCACCAGCGAAAGCTTGC (((..(((....)))))), the Tm in series [1] is 38.1 °C. In addition, in series [2], the folding enthalpy was -11.8 kcal/mol.
As for GCACCAGGAAACTGGTAC (.(((((....))))).), the Tm in series [1] came out at 39.6 °C. The folding enthalpy in series [2] was -16.7 kcal/mol.
Taken in the same sequence, the figures for GCACCCACGAAAGTGTGC (((..(((....)))))) were 45.4 °C and -19 kcal/mol.
For the sequence GCACCCCGAAAGGGTTGC (((.(((....))).))), the Tm in series [1] was found to be 55.1 °C. The folding enthalpy in series [2] was -34.8 kcal/mol.
As to GCACCCGAAAGGGACTGC ((((((....)))..))), the Tm in series [1] is 40.8 °C. In series [2], the folding enthalpy is -16 kcal/mol.
Taken in the same sequence, the figures for GCACCCGGAAACGGATGC (((.(((....))).))) were 51.6 °C and -25.5 kcal/mol.
As for GCACCGCCGAAAGGCTGC (((..(((....)))))), the Tm in series [1] was found to be 38.9 °C. For the same sequence, in series [2], the folding enthalpy was -14.7 kcal/mol.
For GCACCGCGAAAGCAGAGC ((.(.((....)).).)), the Tm in series [1] was determined as 41.5 °C. In addition, in series [2], the folding enthalpy was -15.2 kcal/mol.
As to GCACCGCGAAAGCCTTGC (((..((....))..))), the Tm in series [1] amounted to 37 °C. For the same sequence, the folding enthalpy in series [2] is -14.8 kcal/mol.
As for GCACCGCGAAAGCGAAGC ((..(((....)))..)), the Tm in series [1] came to 41.4 °C. The folding enthalpy in series [2] was -11.7 kcal/mol.
Taken in the same sequence, the figures for GCACCGCGAAAGCGACGC ((..(((....)))..)) were 47.2 °C and -15.6 kcal/mol.
With GCACCGCGAAAGCGAGGC ((..(((....)))..)), in series [1], the Tm is 53.2 °C. Further, the folding enthalpy in series [2] was -14.6 kcal/mol.
Consider GCACCGCGAAAGCGATGC (((.(((....))).))), for which the Tm in series [1] is 57.4 °C. The folding enthalpy in series [2] is -43.6 kcal/mol.
Regarding GCACCGCGAAAGCGCAGC ((..(((....)))..)), the Tm in series [1] came to 38.4 °C. For the same sequence, the folding enthalpy in series [2] was -9.35 kcal/mol.
As to GCACCGCGAAAGCGCCGC ((..(((....)))..)), the Tm in series [1] is 36.1 °C. Moreover, the folding enthalpy in series [2] was -8.78 kcal/mol.
Taken in the same sequence, the figures for GCACCGCGAAAGCGCTGC (((.(((....))).))) were 50.3 °C and -31.9 kcal/mol.
Taken in the same sequence, the figures for GCACCGCGAAAGCGTGC (((.(((....)))))) were 63.8 °C and -19 kcal/mol.
On to GCACCGCGAAAGCTGAGC ((.(.((....)).).)), for which the Tm in series [1] worked out at 37.5 °C. Further, the folding enthalpy in series [2] is -14.4 kcal/mol.
In the case of GCACCGGGAAACCAGTGC ((((.((....)).)))), the Tm in series [1] stood at 49.4 °C. For the same sequence, in series [2], the folding enthalpy was -32.1 kcal/mol.
Consider GCACCTCGAAAGAGTGC (((.(((....)))))), for which the Tm in series [1] turned out to be 53.3 °C. Also, the folding enthalpy in series [2] was -46.4 kcal/mol.
On to GCACGACCGAAAGGTTGC (((..(((....)))))), for which, in series [1], the Tm amounted to 38.1 °C. In series [2], the folding enthalpy was -14.4 kcal/mol.
In the case of GCACGACGAAAGTCATGC (((.(((....))).))), in series [1], the Tm was 52.6 °C. In series [2], the folding enthalpy was -36.5 kcal/mol.
For the sequence GCACGAGGAAACCCGTAC (.(((.(....).))).), the Tm in series [1] was determined as 21.9 °C. Moreover, the folding enthalpy in series [2] is -6.61 kcal/mol.
Turning to GCACGAGGAAACTCGTAC (.(((((....))))).), the Tm in series [1] was 38.9 °C. In series [2], the folding enthalpy is -12.7 kcal/mol.
With GCACGCCCGAAAGGGTGC (((..(((....)))))), the Tm in series [1] is 49.9 °C. Further, in series [2], the folding enthalpy is -11.8 kcal/mol.

For the origin of these results see the array DNA melting data of Ke et al. (doi:10.1101/2024.01.08.574731).
